Key:
[1] = Cytotoxicity against human HuH7 cells after 24 hrs; type: cell-based, Huh-7
Rattus norvegicus = experiment: Clearance in Sprague-Dawley rat at 1 mg/kg, iv; type: ADME, organism-based; details: in vivo
Procedure, shortened: (§1)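 Sprague-Dawley rats (n=3) dosed iv at 1 mg/kg as a solution in 10% NMP/10% solutol/40% PEG-400/40% saline.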

[2] = Volume of distribution at steady state in Sprague-Dawley rat at 1 mg/kg, iv; type: ADME, organism-based; details: in vivo, read-out: Vdss; procedure, shortened: as §1
[3] = Metabolic stability in human liver microsomes assessed as parent compound remaining after 60 mins; type: ADME, microsome; details: read-out: Stability
[4] = Half life in Sprague-Dawley rat at 1 mg/kg, iv; type: ADME, organism-based; details: in vivo; procedure, shortened: as §1
[5] = Oral bioavailability in Sprague-Dawley rat at 5 mg/kg; type: ADME, organism-based; details: in vivo
Procedure, shortened: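 Sprague-Dawley rats (n=3) dosed po at 5 mg/kg as a solution in 10% NMP/10% solutol/40% PEG-400/40% saline. Iv arm given at 1 mg/kg in the same vehicle.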

[6] = AUC (infinity) in Sprague-Dawley rat at 1 mg/kg, iv; type: ADME, organism-based; parameters: dose 1 mg/kg, time infinity, route intravenous; details: in vivo; procedure, shortened: as §1
[7] = Metabolic stability in rat liver microsomes assessed as parent compound remaining after 60 mins; type: ADME, microsome; details: read-out: Stability
[8] = Intrinsic solubility of the compound; type: physicochemical

clearance (Rattus norvegicus) [mL/min/kg]	Vd [2] [L/kg]	remaining at 1 h [3] [%]	half-life [4] [h]	bioavailability [5] [%]	AUC(0-inf) [6] [ng·h/mL]	remaining at 1 h [7] [%]	solubility [8]	SMILES	other results
22	2.25	100	1.32	73	759	60	–	CNC(=O)c1c(-c2ccc(F)cc2)oc2cc3c(cc12)[C@H](C)O[C@H](CO)CN3S(C)(=O)=O	CC50 at 24 h [1]: > 3 µM
12.8	1.41	–	2.43	57	1300	–	–	CNC(=O)c1c(-c2ccc(F)cc2)oc2cc3c(cc12)[C@H](C)n1nncc1CN3S(C)(=O)=O	–
–	–	–	–	–	–	–	Insoluble	CS(=O)(=O)N1CCCCc2cc3c(-c4ncc[nH]4)c(-c4ccc(F)cc4)oc3cc21	–
–	–	32.6	–	–	–	5	–	CNC(=O)c1c(-c2ccc(F)cc2)oc2cc3c(cc12)[C@H](C)OCCN3S(C)(=O)=O	–
44.5	1.74	–	0.68	14	379	–	–	CNC(=O)c1c(-c2ccc(F)cc2)oc2cc3c(cc12)[C@H](C)NC(=O)CN3S(C)(=O)=O	–
–	–	100	–	–	–	100	–	CNC(=O)c1c(-c2ccc(F)cc2)oc2cc3c(cc12)[C@H](C)O[C@H](CS(C)(=O)=O)CN3S(C)(=O)=O	CC50 at 24 h [1]: > 10 µM
38.2	2.36	–	0.96	22	439	–	–	CNC(=O)c1c(-c2ccc(F)cc2)oc2cc3c(cc12)[C@H](C)CCCN3S(C)(=O)=O	–
78	1.79	–	0.34	16	234	–	–	CNC(=O)c1c(-c2ccc(F)cc2)oc2cc3c(cc12)[C@@H](C)OCCN3S(C)(=O)=O	–
–	–	–	–	–	–	–	Insoluble	CNC(=O)c1c(-c2ccc(F)cc2)oc2cc3c(cc12)C(C)NC(=O)CN3S(C)(=O)=O (racemic)	–
–	–	85.9	–	–	–	68.9	–	CNC(=O)c1c(-c2ccc(F)cc2)oc2cc3c(cc12)C(C)OC(CO)CN3S(C)(=O)=O (racemic)	–
–	–	–	–	–	–	–	Insoluble	CNC(=O)c1c(-c2ccc(F)cc2)oc2cc3c(cc12)C(C)N(C)C(=O)CN3S(C)(=O)=O (racemic)	–
–	–	–	–	–	–	–	Soluble	CNC(=O)c1c(-c2ccc(F)cc2)oc2cc3c(cc12)C(C)N(C)CCN3S(C)(=O)=O (racemic)	–
–	–	–	–	–	–	–	Insoluble	CNC(=O)c1c(-c2ccc(F)cc2)oc2cc3c(cc12)C(C)n1nnnc1CN3S(C)(=O)=O (racemic)	–
16	1.51	100	3.62	30	1060	99.7	–	CNC(=O)c1c(-c2ccc(F)cc2)oc2cc3c(cc12)C(C)OC(CS(C)(=O)=O)CN3S(C)(=O)=O (racemic)	–
–	–	0.8	–	–	–	0.8	–	CNC(=O)c1c(-c2ccc(F)cc2)oc2cc3c(cc12)C(C)CCCN3S(C)(=O)=O (racemic)	–
–	–	–	–	–	–	–	Soluble	CNC(=O)c1c(-c2ccc(F)cc2)oc2cc3c(cc12)C(C)NCCN3S(C)(=O)=O (racemic)	–
–	–	–	–	–	–	–	Insoluble	CNC(=O)c1c(-c2ccc(F)cc2)oc2cc3c(cc12)C(C)n1nncc1CN3S(C)(=O)=O (racemic)	–
–	–	–	–	–	–	–	Insoluble	CNC(=O)c1c(-c2ccc(F)cc2)oc2cc3c(cc12)C(C)n1ccnc1CN3S(C)(=O)=O (racemic)	–
10.4	1.52	53.3	2.73	73	1610	84	–	CNC(=O)c1c(-c2ccc(F)cc2)oc2cc(N(CCO)S(C)(=O)=O)c(C3CC3)cc12 [NESBUVIR]	–

Source: ChEMBL document CHEMBL4184265, “Discovery of novel potent HCV NS5B polymerase non-nucleoside inhibitors bearing a fused benzofuran scaffold” (Bioorg Med Chem Lett, 2018)
